From ChEMBL document CHEMBL4177692, “Synthesis and antidepressant activity of a series of arylalkanol and aralkyl piperazine derivatives targeting SSRI/5-HT1A/5-HT7” (Bioorg Med Chem Lett, 2017)

What was measured:
[1] = target: T1, 5-hydroxytryptamine receptor 1A (Homo sapiens) (UniProt P08908); experiment: Displacement of [3H]8-OH-DPAT from recombinant human 5-HT1A receptor expressed in HEK293 cell membranes at 10 uM measured after 60 mins by scintillation counting method
T1 sequence (whole entry): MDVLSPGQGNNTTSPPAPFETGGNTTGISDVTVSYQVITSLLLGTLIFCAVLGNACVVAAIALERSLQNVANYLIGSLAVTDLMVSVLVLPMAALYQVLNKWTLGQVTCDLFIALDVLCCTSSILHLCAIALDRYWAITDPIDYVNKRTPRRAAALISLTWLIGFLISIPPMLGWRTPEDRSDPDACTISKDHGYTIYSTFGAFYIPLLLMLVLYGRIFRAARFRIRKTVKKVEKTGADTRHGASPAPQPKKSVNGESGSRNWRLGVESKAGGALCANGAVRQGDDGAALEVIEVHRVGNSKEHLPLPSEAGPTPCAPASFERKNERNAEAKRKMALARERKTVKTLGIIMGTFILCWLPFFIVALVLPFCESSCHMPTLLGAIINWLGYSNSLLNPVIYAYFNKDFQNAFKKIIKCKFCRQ
In short: (§1)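 The 5-HT1A assay displaced [3H]-8-OH-DPAT from HEK-293 cell membrane homogenates. The 5-HT7 assay displaced [3H]-LSD from CHO cell membrane homogenates. The SERT assay measured [3H]-5-HT uptake into rat brain synaptosomes.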

[2] = target: T2, 5-hydroxytryptamine receptor 7 (Homo sapiens, UniProt P34969); experiment: Displacement of [3H]-LSD from recombinant human 5-HT7 receptor expressed in CHO cell membranes at 10 uM measured after 60 mins by scintillation counting method; in short: as §1
T2 sequence (P34969 whole entry): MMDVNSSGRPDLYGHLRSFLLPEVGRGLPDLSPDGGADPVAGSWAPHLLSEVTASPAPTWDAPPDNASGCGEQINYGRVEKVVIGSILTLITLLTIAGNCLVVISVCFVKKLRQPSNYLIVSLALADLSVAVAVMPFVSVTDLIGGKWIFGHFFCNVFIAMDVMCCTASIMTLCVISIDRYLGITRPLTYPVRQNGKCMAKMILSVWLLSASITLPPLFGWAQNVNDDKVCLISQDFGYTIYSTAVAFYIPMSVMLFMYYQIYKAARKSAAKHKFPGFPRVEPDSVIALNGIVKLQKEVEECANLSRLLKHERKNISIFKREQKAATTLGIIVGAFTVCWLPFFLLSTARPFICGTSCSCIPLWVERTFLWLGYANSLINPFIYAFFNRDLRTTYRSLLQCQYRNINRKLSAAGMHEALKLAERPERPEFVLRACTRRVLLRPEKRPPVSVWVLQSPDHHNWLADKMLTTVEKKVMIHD

[3] = target: Sodium-dependent serotonin transporter (Rattus norvegicus) (UniProt P31652); experiment: Inhibition of SERT in rat brain synaptosomes assessed as reduction in [3H]-5-HT uptake at 10 uM measured after 15 mins by scintillation counting method relative to control; format: subcellular; in short: as §1
Chain of Sodium-dependent serotonin transporter (Rattus norvegicus) (P31652 whole entry): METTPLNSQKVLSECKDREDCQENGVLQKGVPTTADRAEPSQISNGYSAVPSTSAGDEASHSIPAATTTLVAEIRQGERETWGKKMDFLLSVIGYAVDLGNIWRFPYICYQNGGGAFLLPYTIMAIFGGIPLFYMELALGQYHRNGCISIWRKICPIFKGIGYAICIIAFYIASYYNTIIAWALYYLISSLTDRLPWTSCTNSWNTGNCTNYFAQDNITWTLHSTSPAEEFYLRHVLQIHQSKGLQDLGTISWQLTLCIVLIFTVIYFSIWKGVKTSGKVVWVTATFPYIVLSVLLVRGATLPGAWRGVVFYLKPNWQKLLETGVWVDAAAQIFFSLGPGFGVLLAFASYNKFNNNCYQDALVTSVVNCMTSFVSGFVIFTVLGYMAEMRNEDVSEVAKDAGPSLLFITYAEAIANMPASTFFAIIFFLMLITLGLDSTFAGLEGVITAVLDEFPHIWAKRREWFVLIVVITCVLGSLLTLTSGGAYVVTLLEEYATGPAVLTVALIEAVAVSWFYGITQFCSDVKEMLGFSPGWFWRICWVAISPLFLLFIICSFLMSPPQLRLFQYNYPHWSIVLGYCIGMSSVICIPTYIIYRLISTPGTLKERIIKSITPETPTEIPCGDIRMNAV

[4] = target: T3, 5-hydroxytryptamine receptor 1A (Homo sapiens, UniProt P08908); experiment: Binding affinity to 5-HT1A receptor (unknown origin)
T3 sequence (P08908 whole entry): T1 sequence (whole entry)

[5] = target: Sodium-dependent serotonin transporter (Homo sapiens, UniProt P31645); experiment: Binding affinity to SERT (unknown origin)
Chain of Sodium-dependent serotonin transporter (Homo sapiens, UniProt P31645) (P31645 whole entry): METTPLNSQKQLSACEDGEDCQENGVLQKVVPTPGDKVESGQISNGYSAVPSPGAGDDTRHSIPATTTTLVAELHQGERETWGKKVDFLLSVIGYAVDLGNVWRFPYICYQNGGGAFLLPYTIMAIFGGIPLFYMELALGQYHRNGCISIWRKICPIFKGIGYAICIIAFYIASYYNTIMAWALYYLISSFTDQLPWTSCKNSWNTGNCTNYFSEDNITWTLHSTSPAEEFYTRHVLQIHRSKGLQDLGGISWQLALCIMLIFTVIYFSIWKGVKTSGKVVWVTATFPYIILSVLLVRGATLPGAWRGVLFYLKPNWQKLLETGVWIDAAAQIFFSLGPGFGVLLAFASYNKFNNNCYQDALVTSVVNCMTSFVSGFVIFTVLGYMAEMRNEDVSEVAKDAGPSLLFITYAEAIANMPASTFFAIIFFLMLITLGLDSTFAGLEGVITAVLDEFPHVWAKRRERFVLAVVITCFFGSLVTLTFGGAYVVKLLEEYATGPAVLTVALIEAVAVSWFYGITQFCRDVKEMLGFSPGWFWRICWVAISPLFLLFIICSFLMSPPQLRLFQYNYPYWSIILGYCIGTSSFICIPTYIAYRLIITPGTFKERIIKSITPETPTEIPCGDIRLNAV

[6] = target: T4, 5-hydroxytryptamine receptor 1A (Rattus norvegicus, UniProt P19327); experiment: Displacement of [3H]8-OH-DPAT from rat cerebral cortex 5-HT1A receptor
T4 sequence (P19327 whole entry): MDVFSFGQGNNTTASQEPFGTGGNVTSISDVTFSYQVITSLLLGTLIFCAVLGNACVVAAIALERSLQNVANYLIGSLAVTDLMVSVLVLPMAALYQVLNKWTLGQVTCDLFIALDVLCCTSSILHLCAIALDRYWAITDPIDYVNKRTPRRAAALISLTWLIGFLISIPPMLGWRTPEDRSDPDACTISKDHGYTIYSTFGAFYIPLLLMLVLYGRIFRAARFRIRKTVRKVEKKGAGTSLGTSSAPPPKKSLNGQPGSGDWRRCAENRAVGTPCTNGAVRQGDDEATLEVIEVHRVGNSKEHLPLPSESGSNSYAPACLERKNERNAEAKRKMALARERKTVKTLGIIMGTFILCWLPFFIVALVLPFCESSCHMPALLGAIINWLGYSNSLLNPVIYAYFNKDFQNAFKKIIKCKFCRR

[7] = target: T5, Sodium-dependent serotonin transporter (Rattus norvegicus, UniProt P31652); experiment: Displacement of [3H]-paroxetine from rat cerebral cortex SERT
T5 sequence (P31652 whole entry): as the sequence (P31652 whole entry) above

Mus musculus [8] = experiment: Antidepressant-like activity in mouse assessed as reduction in immobility time at 20 mg/kg, po administered once daily for 7 days measured last 4 mins of 6 mins test by forced swim test relative to control; format: functional; design: scale not given: the % may be the effect or the level left
In short: (§2)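 Mouse forced swim test. Oral dosing once daily for 7 days at 10, 20 or 40 mg/kg/day. […] Read-out is immobility time. Data given as mean ± SEM, n = 10 per group, tested against vehicle at P<0.05 and P<0.01.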

Mus musculus [9] = experiment: Antidepressant-like activity in po dosed mouse assessed as reduction in immobility time administered once daily for 7 days measured last 4 mins of 6 mins test by forced swim test; format: functional, organism-based; in short: as §2
[10] = target: T5, Sodium-dependent serotonin transporter; experiment: Inhibition of SERT in rat brain synaptosomes assessed as reduction in [3H]-5-HT uptake measured after 15 mins by scintillation counting method; format: subcellular
In short: (§3)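 The 5-HT1A assay used [3H]-8-OH-DPAT displacement on HEK-293 membranes. The 5-HT7 assay used [3H]-LSD displacement on CHO membranes. The SERT assay measured [3H]-5-HT uptake into rat brain synaptosomes.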

Mus musculus [11] = experiment: Antidepressant-like activity in mouse assessed as reduction in immobility time at 40 mg/kg, po administered once daily for 7 days measured last 4 mins of 6 mins test by forced swim test relative to control; format: functional; design: scale not given: the % may be the effect or the level left; in short: as §2
[12] = Clearance in rat liver microsomes at 1 uM measured after 90 mins in presence of NADPH regenerating system by LC-MS/MS analysis; format: ADME, microsome; details: read-out: CLH
[13] = Half-life in rat liver microsomes at 1 uM in presence of NADPH regenerating system by LC-MS/MS analysis; format: ADME, microsome
[14] = target: T2, 5-hydroxytryptamine receptor 7; experiment: Displacement of [3H]-LSD from recombinant human 5-HT7 receptor expressed in CHO cell membranes measured after 60 mins by scintillation counting method; in short: as §3
[15] = target: T3, 5-hydroxytryptamine receptor 1A; experiment: Displacement of [3H]8-OH-DPAT from recombinant human 5-HT1A receptor expressed in HEK293 cell membranes measured after 60 mins by scintillation counting method
Mus musculus [16] = experiment: Antidepressant-like activity in mouse assessed as reduction in immobility time at 10 mg/kg, po administered once daily for 7 days measured last 4 mins of 6 mins test by forced swim test relative to control; format: functional; design: scale not given: the % may be the effect or the level left; in short: as §2

| Structure (SMILES) | inhibition [1] | inhibition [2] | inhibition [3] | IC50 [10] | also measured |
| --- | --- | --- | --- | --- | --- |
| Cc1ccc(-c2ccccc2N2CCN(CCc3ccc(Cl)c(Cl)c3)CC2)cc1 | 99.5% | 98.1% | 65.8% |  |  |
| COc1ccccc1N1CCN(CCCN2CCOc3ccccc32)CC1 |  |  |  |  | Ki [4]: 1.48 nM; IC50 [5]: 195 nM |
| OC(CCN1CCN(c2cccc(-c3ccccc3)c2)CC1)c1ccc(Cl)c(Cl)c1 (stereo not drawn) | 91.5% | 69.8% | 105% |  |  |
| COc1ccccc1N1CCN(CCC(O)c2csc3ccc(F)cc23)CC1 (stereo not drawn) |  |  |  |  | Ki [6]: 2.3 nM; Ki [7]: 12 nM |
| Clc1ccc(CCN2CCN(c3nsc4ccccc34)CC2)cc1Cl | 98.7% | 96% | 102% | 100 nM | Activity (Mus musculus [8]): 21%; Activity (Mus musculus [9]): Dose-dependent effect; Activity (Mus musculus [11]): 45%; microsomal CLint at 1 µM [12]: 262 µL/min/mg; half-life at 1 µM [13]: 5.3 min; Ki [14]: 12 nM; Ki [15]: 0.84 nM; Activity (Mus musculus [16]): 17% |
| COc1ccc(-c2ccccc2N2CCN(CCc3ccc(Cl)c(Cl)c3)CC2)cc1 | 98.7% | 97.5% | 66.1% |  |  |
| Cc1cccc(-c2ccccc2N2CCN(CCc3ccc(Cl)c(Cl)c3)CC2)c1 | 98.4% | 94.7% | 72.3% |  |  |
| Fc1ccc(-c2ccccc2N2CCN(CCc3ccc(Cl)c(Cl)c3)CC2)cc1 | 98.8% | 96.7% | 92.1% | 950 nM |  |
| OC(CN1CCN(c2ccccc2)CC1)c1ccc(Cl)c(Cl)c1 (stereo not drawn) | 98.5% | 99.8% | 112% | 340 nM | Activity (Mus musculus [8]): 26%; Activity (Mus musculus [9]): Dose-dependent effect; Activity (Mus musculus [11]): 30%; microsomal CLint at 1 µM [12]: 226 µL/min/mg; half-life at 1 µM [13]: 6.1 min; Ki [14]: 3.2 nM; Ki [15]: 2.4 nM; Activity (Mus musculus [16]): 16% |
| OC(CCN1CCN(c2ccccc2-c2ccccc2)CC1)c1ccc(Cl)c(Cl)c1 (stereo not drawn) | 98.9% | 102% | 98.9% | 590 nM |  |
| COc1ccccc1N1CCN(CCC(O)c2ccc(Cl)c(Cl)c2)CC1 (stereo not drawn) | 99.3% | 101% | 88.8% |  |  |
| Oc1ccccc1N1CCN(CCC(O)c2ccc(Cl)c(Cl)c2)CC1 (stereo not drawn) | 99.4% | 102% | 84.9% |  |  |
| COc1ccc2[nH]c([S+]([O-])Cc3ncc(C)c(OC)c3C)nc2c1 (stereo not drawn) [OMEPRAZOLE] |  |  |  |  | microsomal CLint at 1 µM [12]: 163 µL/min/mg; half-life at 1 µM [13]: 8.5 min |
| Cc1ccc(Sc2ccccc2N2CCNCC2)c(C)c1 [VORTIOXETINE] |  |  |  | 2.9 nM | Activity (Mus musculus [8]): 34 - 35%; microsomal CLint at 1 µM [12]: 153 µL/min/mg; half-life at 1 µM [13]: 9 min; Ki [14]: 26 nM |
| Fc1cccc(-c2ccccc2N2CCN(CCc3ccc(Cl)c(Cl)c3)CC2)c1 | 99.7% | 96.4% | 97.2% | 880 nM |  |
| Cc1ccc(-c2ccccc2N2CCN(CCc3ccc(Cl)c(Cl)c3)CC2)c(C)c1 | 83.2% | 93.5% | 31.5% |  |  |
| Cc1ccccc1-c1ccccc1N1CCN(CCc2ccc(Cl)c(Cl)c2)CC1 | 93.9% | 97.3% | 61.6% |  |  |
| Cc1ccc(-c2ccccc2N2CCN(CCc3ccc(Cl)c(Cl)c3)CC2)cc1C | 96.8% | 93.2% | 17.6% |  |  |
| Clc1ccc(CCN2CCN(c3ccccc3-c3ccccc3)CC2)cc1Cl | 97.8% | 101% | 104% | 840 nM | Ki [14]: 0.75 nM; Ki [15]: 6.3 nM |
| CSc1ccccc1N1CCN(CCC(O)c2ccc(Cl)c(Cl)c2)CC1 (stereo not drawn) | 99.9% | 101% | 89% |  |  |
